Bioassay records (PubChem BioAssay)
GC-A act – GC-A stimulated cGMP production enhancers – HEK293 GC-A cells, cGMP TR-FRET, EC30 ANP, primary screen | 370,000 tested, 0.14% active | 0% at EC30 ANP, 100% saturating ANP | Atrial natriuretic peptide receptor 1 (Homo sapiens), P16066 | activation, % at 10 µM; in the data active = activation above about 40%
GC-B act – human GC-B receptor activators, primary screen, HEK293 GC-B cells, cGMP TR-FRET, EC30 CNP. Atrial natriuretic peptide receptor 2 (Homo sapiens), P20594. 0% at EC30 CNP, 100% saturating CNP. activation, % at 10 µM. 370,000 tested, 0.11% active. AID 1920062, 2024;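 active = activation at 10 µM reaching about 35% in either raw or pattern-adjusted values, limit read from the data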
Target sequence (P20594 whole entry, looked up): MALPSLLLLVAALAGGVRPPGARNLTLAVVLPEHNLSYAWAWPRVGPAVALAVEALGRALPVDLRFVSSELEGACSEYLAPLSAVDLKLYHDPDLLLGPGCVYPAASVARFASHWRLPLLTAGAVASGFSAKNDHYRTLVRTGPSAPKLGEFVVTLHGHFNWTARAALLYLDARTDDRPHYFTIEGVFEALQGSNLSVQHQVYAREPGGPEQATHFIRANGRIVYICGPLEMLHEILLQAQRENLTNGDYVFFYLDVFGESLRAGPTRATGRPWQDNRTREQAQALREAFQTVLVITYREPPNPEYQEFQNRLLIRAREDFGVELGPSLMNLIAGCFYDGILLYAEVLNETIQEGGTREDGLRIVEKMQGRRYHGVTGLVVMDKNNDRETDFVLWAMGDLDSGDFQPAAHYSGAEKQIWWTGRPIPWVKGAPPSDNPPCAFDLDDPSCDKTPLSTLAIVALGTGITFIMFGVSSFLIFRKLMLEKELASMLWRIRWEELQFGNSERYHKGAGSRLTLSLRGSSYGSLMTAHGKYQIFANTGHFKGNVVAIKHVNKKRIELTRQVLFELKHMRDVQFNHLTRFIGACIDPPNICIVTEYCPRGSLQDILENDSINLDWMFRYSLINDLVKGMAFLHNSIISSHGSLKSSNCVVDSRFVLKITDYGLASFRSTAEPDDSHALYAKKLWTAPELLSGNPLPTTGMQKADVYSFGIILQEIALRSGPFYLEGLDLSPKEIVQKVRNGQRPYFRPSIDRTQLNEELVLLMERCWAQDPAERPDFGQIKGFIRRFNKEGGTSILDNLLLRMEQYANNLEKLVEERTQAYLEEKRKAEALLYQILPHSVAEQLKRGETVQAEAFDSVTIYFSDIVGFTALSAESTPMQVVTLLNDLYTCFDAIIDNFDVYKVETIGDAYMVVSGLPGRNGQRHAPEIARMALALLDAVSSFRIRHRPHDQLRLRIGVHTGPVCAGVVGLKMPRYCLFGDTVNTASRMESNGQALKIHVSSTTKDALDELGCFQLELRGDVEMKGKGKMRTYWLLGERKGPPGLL
GalR3 antag – GalR3 antagonists in HEK293 cells, primary screen, cell-based, fluorescence readout; HEK293 GalR3-CNG cAMP membrane potential fluorescence; galR3 body fused to GalR1 C-terminus; inhibition, % at 3 µM; Galanin receptor type 3 (Homo sapiens), O60755; 360,000 tested, 0.44% active;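 active = inhibition above the screen-wide average plus 3 SD, cut at about 13% in these data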;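 also: forskolin and galanin both at EC90 stimulate the cells; cAMP rise reported by CNG channel membrane potential dye signal; 0% = forskolin plus galanin with DMSO and 100% = forskolin alone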
Arr AP2 block – inhibitors of beta-arrestin/AP2 binding, primary screen, biochemical, GPCR trafficking, flow cytometry | beta-arrestin 1 C-terminal peptide binding to AP2 beta2-adaptin appendage (human) | FITC-arrestin peptide / GST-AP2 beads; AP2 beta2 appendage carries R879A mutation | inhibition, % at 10 µM | 340,000 tested, 0.31% active;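 active = inhibition above a set limit, near 3 SD of compounds lacking own fluorescence, cut at about 54% in these data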;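 also: plate controls were DMSO wells for no effect and 5 µM unlabelled arrestin peptide for full effect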
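System: GST-AP2 R879A bound to glutathione beads, E. coli-expressed. Also added: 50 nM FITC-arrestin peptide. Schedule: compound with beads 12 min RT, then probe 1 h RT. Signal: bead flow cytometry, FITC channel. Read-out basis: percent response.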
Arr-AP2 CP1 – inhibitors of arrestin peptide binding to AP2, confirmation, biochemical, cherry pick 1, flow cytometry beads; 1,300 tested, 2% active; GST-AP2 beads, FITC arrestin peptide binding; GST-fused beta2-adaptin appendage, R879A mutant; shares compounds with Arr AP2 block; inhibition, % at 10 µM; AID 504908, 2011;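 active = inhibition above a set limit, roughly 3 SD of non-fluorescent compound noise, cut at about 38% in these data; inactive = inhibition at or below that limit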;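 also: loss of bead fluorescence from 50 nM FITC arrestin peptide bound to appendage; 0% = negative control wells and 100% = excess unlabelled arrestin peptide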
GST GSH counter – GST-fluorescein capture on glutathione beads, confirmation, artefact control for arrestin-AP2 inhibitor project, biochemical, cherry pick 1, flow cytometry | shares compounds with Arr AP2 block | GST-fluorescein binding to GSH beads, fluorescence, counter-screen | 1,300 tested, 2% active | AID 588338, 2011 | inhibition, % at 10 µM;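 active = inhibition above 50%, about 3 SD of the inhibition seen with non-fluorescent compounds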;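 also: fluorescein maleimide labelled GST captured on 4 micron glutathione beads; higher means more loss of bead fluorescence from quenching or blocked binding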
Active calls of the source: *; . = no result given. Hits are enriched below; roughly 0.94% of the tested compounds scored in any of these assays.

SMILES	GC-A act	GC-B act	GalR3 antag	Arr AP2 block	Arr-AP2 CP1	GST GSH counter
CC(C)(C)CN1C(N)=NC[C@@H]1c1ccccc1	1	-3	-1	10	.	.
Cc1c(N(C(=O)Nc2ccccc2)C2=NCC(C)S2)c(=O)n(-c2ccccc2)n1C (centres undefined)	1	-1	5	98*	-3	-1
CCn1c(=O)n(CC)c2cc(N3CCCC3)c(NC(=O)c3ccccc3C)cc21	0	1	3	4	21	-1
Brc1cccc(CNCc2cccs2)c1	-1	-2	-2	55*	-12	-8
O=C(NCc1ccccc1)[C@H]1CCCN1C(=O)[C@H]1CCCN1C(=O)c1cccc2ccccc12	1	4	-5	.	.	.
O=S(=O)(Nc1ccc2c(c1)OCCO2)c1c(F)cccc1F	2	3	-10	59*	-11	1
COC(=O)c1cccc(NC(=O)CN(c2ccc3c(c2)OCO3)S(C)(=O)=O)c1C	0	-5	-3	61*	7	5
Nc1c(C(=O)NC2CC2)sc2nc3c(c(-c4ccco4)c12)CC/C3=C/c1ccco1	.	.	.	55*	35	22
Cc1cc(NC(=O)CSCC(=O)Nc2ccccc2Oc2ccccc2)no1	-1	-6	-3	25	.	.
CCCCCn1cc(CCC(=O)Nc2ccc(Oc3cccnc3)cc2)c2ccccc21	-4	-2	-5	.	.	.
COC(=O)[C@H](Cc1ccccc1)NP(=O)(OC)[C@@H](C)NC(=O)OCc1ccccc1 (some centres undefined)	-5	-5	.	.	.	.
Cc1ccc(Nc2cc(C)nc3ncnn23)c(Cl)c1	4	2	-2	5	.	.
O=C(Nc1cc(C(=O)N2CCCC2)ccc1N1CCCC1)c1ccccc1F	6	6	-8	-5	.	.
CCOc1ccc(/C=C/C(=O)NCCc2ccc(OC)c(OC)c2)cc1	1	5	-3	57*	-12	-8
O=C1CCCC2=C1C(c1cccs1)Nc1ccccc1N2 (centres undefined)	-1	6	0	70*	-4	-3
Cc1ccc(C(C)(C)NC(=O)C2CCC(=O)N(Cc3ccccc3F)C2)cc1 (centres undefined)	6	3	-3	-4	-5	3
COc1ccc(NC(=O)CSCC(=O)Nc2ccc(S(=O)(=O)N3CCCCC3)cc2)cc1	2	0	-1	57*	-12	-8
O=C(COC(=O)c1cnccn1)c1ccc(C2CCCCC2)cc1	1	2	-6	21	.	.
CCOc1cc(/C=N/O)cc(Br)c1OCC(=O)NCc1ccccc1	-15	-8	3	6	.	.
O=C(c1ccccc1)N(NC(=O)C(O)(c1ccccc1)c1ccccc1)c1cccc(F)c1	-8	-3	-7	24	.	.
Cc1cc(NC(=O)CCC(=O)N(C2CC2)C(C(=O)NC(C)(C)C)c2ccccc2Cl)no1 (centres undefined)	-2	5	-8	-4	.	.
c1ccc(CCNCC2COc3ccccc3O2)cc1 (centres undefined)	0	-1	-12	55*	-11	0
CC(=O)N1CCN(c2ccc(NC(=O)c3ccc(OCc4ccccc4)cc3)cc2)CC1	2	6	-4	100*	-12	-8
CCOC(=O)c1sc2ncn(CC(=O)Nc3cc(C)on3)c(=O)c2c1C	3	3	-5	63*	12	-2
Cc1ccc(S(=O)(=O)N(C)Cc2cc3cc(C)ccc3[nH]c2=O)cc1	2	6	4	3	.	.
SMILES	GC-A act	GC-B act	GalR3 antag	Arr AP2 block	Arr-AP2 CP1	GST GSH counter
N#Cc1c2ccc(OCC(N)=O)cc2n2ccccc12	-33	-24	-5	0	.	.
CN(C)C(CNC(=O)CCNS(=O)(=O)c1ccccc1C(F)(F)F)c1ccccc1 (centres undefined)	-4	0	-1	58*	10	-4
CCOc1ccc(S(=O)(=O)NC2CCCCCC2)cc1	3	0	-5	57*	-3	1
CCn1cc(C(=O)N[C@@H](C)C(=O)OC)c(=O)c2cc3c(cc21)OCO3	0	0	-9	55*	-1	-5
CCN1/C(=C/C(C)=C/c2sc3ccccc3[n+]2CC)Sc2ccccc21	9	18	-5	86*	71*	48
COc1cc(C(=O)OCC(=O)Nc2nnc(-c3ccccc3)o2)cc(OC)c1OC	-3	4	-2	55*	-6	-8
COc1ccc(S(=O)(=O)Nc2ccc3c(c2)OCO3)cc1OC	0	-2	-7	10	.	.
O=C(NCc1ccccc1)C(c1ccco1)N1CCN(CCN2CCOCC2)CC1 (centres undefined)	0	4	-5	.	.	.
O=S(=O)(c1ccccc1)N1CCCc2nc(-c3ccccc3)ccc21	7	-2	-4	.	.	.
CCn1c(=O)n(CC)c2cc(N3CCCC3)c(NC(=O)c3ccccc3F)cc21	-1	2	4	7	-2	-8
COc1cc(OC)c(NC(=O)CC(C)=O)cc1Cl	-2	9	-5	4	-6	-1
Cc1cc2nc(/C(C#N)=C\c3ccc(-c4ccccc4C(=O)O)o3)[nH]c2cc1C	-5	2	-8	54*	6	15
COc1ccc(-c2cc(C(F)F)n3ncc(C(=O)N4CCCc5ccccc54)c3n2)cc1	-20	-13	-4	106*	8	66*
CCCCn1c(=N)n(CCOc2ccc(C)cc2)c2ccccc21	-17	-17	-3	73*	-4	-3
Cc1ccc(C2c3c(n[nH]c3C(C)C)C(=O)N2c2ccccc2)cc1 (centres undefined)	-10	-9	-7	.	.	.
CCN(CC)S(=O)(=O)c1ccc2c(c1)c(=O)c(C(=O)NCCCN(C)c1ccccc1)cn2C	-11	-2	-1	-7	.	.
Cc1ccc(C)c(N2CCN(C3CCCCC3NS(=O)(=O)c3ccccc3)CC2)c1 (centres undefined)	.	.	.	57*	1	-15
C=CCN1C(=O)[C@@H](CC(=O)NCCCOC)[C@]2(C(=O)OC)CCCCC=C12	1	1	.	.	.	.
COc1cccc(N2CCN(CC(=O)NCc3ccc(F)cc3)CC2)c1	1	5	.	.	.	.
COc1ccc(-c2nn(-c3ccccc3)cc2/C=C(\C#N)S(=O)(=O)c2ccccc2)cc1OC	2	1	1	78*	22	-3
O=C(NC(=S)Nc1ccc(N2CCOCC2)cc1)c1cccs1	1	-3	-6	60*	-4	3
CCN(CC)S(=O)(=O)c1cc(NC(=O)C2=COCCO2)ccc1Cl	-1	-2	2	33	.	.
